Measurements taken from ChEMBL document CHEMBL1139275, “Design, synthesis, and biological evaluation of biotin-labeled (-)-ternatin, a potent fat-accumulation inhibitor against 3T3-L1 adipocytes” (Bioorg Med Chem Lett, 2009).

Experiments:
[1] = tested on: 3T3-L1; assay: Inhibition of fat accumulation in mouse 3T3L1 cells after 7 days; type: functional, cell-based; settings: 3T3-L1, 168 h
Procedure, shortened: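 3T3-L1 cells were exposed to each sample during differentiation, while untreated controls became fully mature adipocytes. Fat accumulation was expressed relative to the controls, and IC50 was taken as the concentration giving 50% inhibition. Values are means of quadruplicate determinations.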

[2] = tested on: 3T3-L1; assay: Cytotoxicity against mouse 3T3L1 cells; type: cell-based
[3] = Cytotoxicity against mouse 3T3L1 cells at 5.2 uM; type: cell-based; settings: 3T3-L1 cells, read-out: INH

SMILES: CC[C@H](C)[C@H]1NC(=O)[C@@H](CO)NC(=O)[C@@H](C)N(C)C(=O)[C@H](C)N(C)C(=O)[C@H](CC(C)C)NC(=O)[C@H](CC(C)C)N(C)C(=O)[C@H](C)N(C)C1=O
- IC50 [1]: 12 µM

SMILES: CC[C@H](C)[C@H]1NC(=O)[C@@H]([C@@H](C)O)NC(=O)[C@@H](C)N(C)C(=O)[C@H](C)N(C)C(=O)[C@H](CC(C)C)NC(=O)[C@H](CC(C)C)N(C)C(=O)[C@H](C)N(C)C1=O
- IC50 [1]: 3.1 µM

SMILES: CC[C@H](C)[C@H]1NC(=O)[C@@H]([C@H](O)C(C)C)NC(=O)[C@@H](Cc2cn(CCOCCOCCNC(=O)CCCC[C@@H]3SC[C@@H]4NC(=O)N[C@@H]43)nn2)N(C)C(=O)[C@H](C)N(C)C(=O)[C@H](CC(C)C)NC(=O)[C@H](CC(C)C)N(C)C(=O)[C@H](C)N(C)C1=O
- IC50 [1]: 46 µM
- IC50 [2]: > 86 µM

SMILES: C#CC[C@@H]1C(=O)N[C@H]([C@H](O)C(C)C)C(=O)N[C@H]([C@@H](C)CC)C(=O)N(C)[C@@H](C)C(=O)N(C)[C@@H](CC(C)C)C(=O)N[C@@H](CC(C)C)C(=O)N(C)[C@@H](C)C(=O)N1C
- IC50 [1]: 0.019 µM
- cytotoxicity at 5.2 µM [3]: 54%
- IC50 [2]: > 5.2 µM
